Reference: ChEMBL document CHEMBL4024713, “Novel aryl piperazines for alleviation of 'andropause' associated prostatic disorders and depression” (Eur J Med Chem, 2017)
Active and inactive are the calls of the source. No cut-off for these calls is given here.

Legend:
[1] = test system: LNCaP; test: Cytotoxicity against human LNCAP cells after 24 hrs by MTT assay; assay type: functional, cell-based
[2] = target: T1, Alpha-1A adrenergic receptor (Homo sapiens) (UniProt P35348); test: Antagonist activity at recombinant human alpha1a adrenergic receptor expressed in human Chem1 cell membrane assessed as reduction in ephinephrine-induced calcium mobilization at 1 uM by fluoforte dye based fluorescence assay relative to ephinephrine; assay type: functional
T1 sequence (whole entry): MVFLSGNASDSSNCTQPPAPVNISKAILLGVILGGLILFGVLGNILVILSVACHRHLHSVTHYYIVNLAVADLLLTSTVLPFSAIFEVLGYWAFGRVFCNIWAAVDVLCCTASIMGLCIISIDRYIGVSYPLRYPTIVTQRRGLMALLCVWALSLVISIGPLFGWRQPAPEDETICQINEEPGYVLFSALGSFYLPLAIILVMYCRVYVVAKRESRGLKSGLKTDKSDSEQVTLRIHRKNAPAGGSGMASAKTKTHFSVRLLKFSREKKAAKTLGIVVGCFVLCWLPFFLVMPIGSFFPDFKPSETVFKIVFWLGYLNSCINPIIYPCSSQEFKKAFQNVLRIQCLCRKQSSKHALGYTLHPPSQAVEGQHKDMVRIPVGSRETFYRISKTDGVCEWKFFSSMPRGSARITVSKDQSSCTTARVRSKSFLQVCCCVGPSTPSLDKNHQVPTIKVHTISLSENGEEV
In short: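 α1A-adrenergic receptor-expressing Chem-1 cells, 4 x 10^4/well overnight, loaded with FluoForte calcium dye 45 min at 37 °C then 15 min at room temperature. Compounds at 1 μM; epinephrine 20 μM added at 10 s; tamsulosin 100 nM and 1 μM as reference. Fluorescence (ex 490/em 525 nm) read for 180 s as RFU.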

[3] = test system: Rattus norvegicus; test: Toxicity in citral-induced prostatic hyperplasia Sprague-Dawley rat model assessed as effect on seminal vesicle weight at 10 mg/kg, po administered once daily coadministered with citral for 21 days measured 24 hrs last post dose; assay type: organism-based; conditions: in vivo
[4] = test system: PC-3; test: Cytotoxicity against human PC3 cells after 24 hrs by MTT assay; assay type: functional, cell-based; conditions: PC-3, 24 h
[5] = test system: DU-145; test: Cytotoxicity against human DU145 cells after 24 hrs by MTT assay; assay type: functional, cell-based; conditions: DU-145, 24 h
[6] = test system: Rattus norvegicus; test: Anti-androgenic activity in citral-induced prostatic hyperplasia Sprague-Dawley rat model assessed as prostate weight at 10 mg/kg, po administered once daily coadministered with citral for 21 days measured 24 hrs last post dose (reference value: 100%); assay type: functional
In short: (§1)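 Adult male Sprague-Dawley rats (250-280 g, n = 5), citral 100 mg/kg orally once daily for 28 days. From day 8, compound or flutamide at 10 mg/kg orally once daily for the remaining 21 days. Prostate weight is expressed relative to the citral group (100%). Prostates fixed in 10% formalin; 5 μ sections stained with H&E, examined by light microscopy.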

[7] = test system: Rattus norvegicus; test: Anti-androgenic activity in citral-induced prostatic hyperplasia Sprague-Dawley rat model assessed increase in distinction between stromal and acinar compartments at 10 mg/kg, po administered once daily coadministered with citral for 21 days measured 24 hrs last post dose by hematoxyline and eosin stainig based light microscopic analysis; assay type: functional, organism-based; in short: as §1
[8] = test system: Mus musculus; test: Anti-depressant like activity in Swiss albino mouse assessed as reduction in immobility time at 20 mg/kg, po administered 60 mins prior to test measured for 5 mins by forced swim test relative to control; assay type: functional; set-up: scale not given: the % may be the effect or the level left
In short: (§2)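 Male Swiss albino mice (20-25 g); compound 20 mg/kg, imipramine 60 mg/kg or fluoxetine 20 mg/kg given orally in 1% gum acacia (10 mL/kg). After 60 min: 15 min pre-swim in a water cylinder (10 cm depth, 25 ± 1 °C), then retest at 24 h. Immobility recorded for 5 min after 1 min acclimatization; N = 7-9, mean ± SEM, unpaired t-test.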

[9] = test system: Rattus norvegicus; test: Toxicity in citral-induced prostatic hyperplasia Sprague-Dawley rat model assessed as effect on epididymis weight at 10 mg/kg, po administered once daily coadministered with citral for 21 days measured 24 hrs last post dose; assay type: organism-based; conditions: in vivo
[10] = test system: Rattus norvegicus; test: Toxicity in citral-induced prostatic hyperplasia Sprague-Dawley rat model assessed as effect on testis weight at 10 mg/kg, po administered once daily coadministered with citral for 21 days measured 24 hrs last post dose; assay type: organism-based; conditions: in vivo
[11] = test system: Mus musculus; test: Anti-depressant like activity in Swiss albino mouse assessed as reduction in immobility time at 20 mg/kg, po measured for 5 mins by tail suspension test; assay type: functional, organism-based
In short: (§3)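 Male Swiss albino mice dosed orally in 1% gum acacia; imipramine as standard. Each mouse suspended by the tail with tape to a horizontal bar 60 cm above the table. Immobility (no limb or body movement other than respiration) recorded for 5 min after 1 min acclimatization; N = 5.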

[12] = test system: Mus musculus; test: Toxicity in Swiss albino mouse assessed as effect on locomotor activity at 20 mg/kg, po measured at 5 mins interval for 90 mins by open field test; assay type: organism-based; conditions: in vivo
In short: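 Male Swiss albino mice in an activity chamber, infrared beam-break counting over 24 intervals of 5 min (120 min). Oral dosing after the 6th interval; six animals per group.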

[13] = test system: Mus musculus; test: Toxicity in Swiss albino mouse assessed as latency time to fall at 20 mg/kg, po measured at 1 hr interval for 4 hrs by rotarod test; assay type: organism-based; conditions: in vivo
In short: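 Mice trained on the rotarod (5 to 10 rpm), 2 min trials, 3 per day for two days. On day 3, tested before oral dosing and at 1, 2, 3 and 4 h after, recording latency to fall.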

[14] = test system: Mus musculus; test: Anti-depressant like activity in Swiss albino mouse assessed as reduction in immobility time at 60 mg/kg, po administered 60 mins prior to test measured for 5 mins by forced swim test relative to control; assay type: functional; set-up: scale not given: the % may be the effect or the level left; in short: as §2
[15] = test system: Mus musculus; test: Anti-depressant like activity in Swiss albino mouse assessed as reduction in immobility time at 60 mg/kg, po measured for 5 mins by tail suspension test; assay type: functional, organism-based; in short: as §3
[16] = target: T2, Androgen receptor (Homo sapiens) (UniProt P10275); test: Antagonist activity at AR (unknown origin) expressed in African green monkey COS7 cells at 7.5 uM after 24 hrs by dual luciferase reporter gene assay; assay type: cell-based
T2 sequence (whole entry): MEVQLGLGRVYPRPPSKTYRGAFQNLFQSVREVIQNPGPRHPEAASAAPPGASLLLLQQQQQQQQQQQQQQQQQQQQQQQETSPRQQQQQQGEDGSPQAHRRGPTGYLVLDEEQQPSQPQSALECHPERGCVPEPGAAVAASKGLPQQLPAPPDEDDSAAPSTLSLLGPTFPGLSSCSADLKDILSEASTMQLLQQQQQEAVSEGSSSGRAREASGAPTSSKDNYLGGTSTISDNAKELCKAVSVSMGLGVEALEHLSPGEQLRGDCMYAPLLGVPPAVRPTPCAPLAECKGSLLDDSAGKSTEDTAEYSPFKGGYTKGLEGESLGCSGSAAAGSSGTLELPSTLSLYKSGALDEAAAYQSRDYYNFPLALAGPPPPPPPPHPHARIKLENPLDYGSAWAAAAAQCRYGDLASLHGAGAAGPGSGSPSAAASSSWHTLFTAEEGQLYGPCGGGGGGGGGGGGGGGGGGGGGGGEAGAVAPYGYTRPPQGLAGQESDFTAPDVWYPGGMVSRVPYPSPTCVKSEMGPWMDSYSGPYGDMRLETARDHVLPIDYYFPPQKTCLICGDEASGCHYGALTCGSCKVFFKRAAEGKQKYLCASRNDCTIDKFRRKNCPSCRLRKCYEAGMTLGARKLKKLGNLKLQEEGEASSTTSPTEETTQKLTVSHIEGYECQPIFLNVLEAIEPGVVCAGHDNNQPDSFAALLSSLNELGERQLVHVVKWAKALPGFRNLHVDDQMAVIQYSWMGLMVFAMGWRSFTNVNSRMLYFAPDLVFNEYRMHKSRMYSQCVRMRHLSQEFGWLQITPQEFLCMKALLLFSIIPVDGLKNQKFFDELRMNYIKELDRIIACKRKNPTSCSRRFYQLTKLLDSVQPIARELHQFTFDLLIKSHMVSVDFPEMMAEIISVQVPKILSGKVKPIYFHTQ
In short: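 Cos7 cells (AR-negative) transiently transfected for 8 h with pARE-E1B-LUC reporter plus pCR3.1.AR expression vector. Then in complete medium, treated with compound at 7.5 μM for 24 h; bicalutamide 3 μM as positive control. Luciferase normalized to pRL-SV40 internal control, expressed as RLU relative to control = 100%.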

## COc1ccccc1N1CCN(CCN2CCN(c3ccc(F)cc3)CC2)CC1
[1]
  EC50: 78.7 µM

## CCOc1ccccc1OCCN[C@H](C)Cc1ccc(OC)c(S(N)(=O)=O)c1
[2]
  fold change (FC): 1.6

## Fc1ccc(N2CCN(CCN3CCN(c4ccc(F)cc4)CC3)CC2)cc1
[1]
  EC50: 71.2 µM

## Fc1ccc(N2CCN(CCCN3CCN(c4ccc(F)cc4)CC3)CC2)cc1
[1]
  EC50: 49.2 µM

## O=[N+]([O-])c1cc(C(F)(F)F)ccc1N1CCN(CCN2CCN(c3ccc(C(F)(F)F)cc3[N+](=O)[O-])CC2)CC1
[1]
  EC50: 63.2 µM

## O=[N+]([O-])c1ccc(N2CCN(CCN3CCN(c4ccc([N+](=O)[O-])cc4)CC3)CC2)cc1
[1]
  EC50: 25.2 µM

## c1ccc(N2CCN(CCN3CCN(c4ccccn4)CC3)CC2)nc1
[3]
  Activity: Non-Toxic
[4]
  EC50: > 80 µM
[5]
  EC50: > 80 µM
[6]
  Activity: 44%
[7]
  Activity: Active
[8]
  Activity: 16.95%
[9]
  Activity: Non-Toxic
[1]
  EC50: 12.4 µM
[10]
  Activity: Non-Toxic

## CC(C)C(=O)Nc1ccc([N+](=O)[O-])c(C(F)(F)F)c1 [FLUTAMIDE]
[6]
  Activity: 58.8%
[1]
  EC50: 7 µM

## O=[N+]([O-])c1ccc(N2CCN(CCCN3CCN(c4ccc([N+](=O)[O-])cc4)CC3)CC2)cc1
[3]
  Activity: Non-Toxic
[4]
  EC50: > 80 µM
[5]
  EC50: > 80 µM
[6]
  Activity: 29%
[7]
  Activity: Active
[11]
  Activity: Active
[12]
  Activity: Non-Toxic
[8]
  Activity: 69.74%
[9]
  Activity: Non-Toxic
[1]
  EC50: 11.8 µM
[13]
  Time: 120 s
[10]
  Activity: Non-Toxic

## O=[N+]([O-])c1ccc(N2CCN(CCN3CCN(c4ccc(F)cc4)CC3)CC2)cc1
[1]
  EC50: 77.9 µM

## CN(C)CCCN1c2ccccc2CCc2ccccc21 [IMIPRAMINE]
[14]
  Activity: 40.39%
[15]
  Activity: Active

## O=[N+]([O-])c1ccc(N2CCN(CCN3CCN(c4ccc([N+](=O)[O-])cc4C(F)(F)F)CC3)CC2)c(C(F)(F)F)c1
[1]
  EC50: 72.2 µM

## CNCCC(Oc1ccc(C(F)(F)F)cc1)c1ccccc1 (stereo not drawn) [FLUOXETINE]
[8]
  Activity: 75.35%

## O=[N+]([O-])c1cc(C(F)(F)F)ccc1N1CCN(CCCN2CCN(c3ccc(C(F)(F)F)cc3[N+](=O)[O-])CC2)CC1
[3]
  Activity: Non-Toxic
[4]
  EC50: > 80 µM
[16]
  Activity: Active
[5]
  EC50: 76.5 µM
[6]
  Activity: 51.7%
[7]
  Activity: Active
[8]
  Activity: 25.71%
[9]
  Activity: Non-Toxic
[1]
  EC50: 12.2 µM
[10]
  Activity: Non-Toxic

## O=[N+]([O-])c1ccc(N2CCN(CCCN3CCN(c4ccc([N+](=O)[O-])cc4C(F)(F)F)CC3)CC2)c(C(F)(F)F)c1
[1]
  EC50: 55.5 µM

## Fc1ccccc1N1CCN(CCN2CCN(c3ccccc3F)CC2)CC1
[1]
  EC50: 40 µM

## Fc1ccccc1N1CCN(CCCN2CCN(c3ccccc3F)CC2)CC1
[3]
  Activity: Non-Toxic
[4]
  EC50: > 80 µM
[5]
  EC50: > 80 µM
[6]
  Activity: 37%
[7]
  Activity: Active
[8]
  Activity: 20.86%
[9]
  Activity: Non-Toxic
[1]
  EC50: 10.4 µM
[10]
  Activity: Non-Toxic

## COc1ccccc1N1CCN(CCN2CCN(c3ccc([N+](=O)[O-])cc3)CC2)CC1
[1]
  EC50: 46.5 µM

## COc1ccccc1N1CCN(CCN2CCN(c3ccccc3OC)CC2)CC1
[1]
  EC50: 40 µM

## Fc1ccc(N2CCN(CCN3CCN(c4ccccc4F)CC3)CC2)cc1
[1]
  EC50: 68 µM
